Assay results taken from ChEMBL document CHEMBL3120104, “Discovery of the first C-nucleoside HCV polymerase inhibitor (GS-6620) with demonstrated antiviral response in HCV infected patients” (J Med Chem, 2014).

How the values were obtained:
Hepatitis C virus [1] = experiment: Antiviral activity against HCV genotype 1b infected in human HuH7 cells assessed as inhibition of viral replication after 3 days by luminescence assay; assay type: functional, organism-based, Hepacivirus hominis; conditions: Huh-7, 72 h
Procedure, shortened: (§1)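 Multiplex replicon assay carrying a renilla luciferase reporter, with stable GT1b, 1a and 2a replicons and chimeric 2b, 3a, 4a, 5a and 6a replicons. 2000 replicon cells/well in medium without Geneticin. Ten-step 1:3 serial dilutions, four replicates, 0.44% DMSO final. Incubated 3 days at 37 °C, 5% CO₂. Luminescence normalised to DMSO wells and to protease-inhibitor (ITMN-191) wells. EC50 from a four-parameter Hill fit.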

[2] = molecular target: DNA-directed RNA polymerase, mitochondrial (Homo sapiens) (UniProt O00411); experiment: Inhibition of mitochondrial RNA polymerase (unknown origin) assessed as inhibition of single nucleotide incorporation; conditions: concentration not given here
Sequence of DNA-directed RNA polymerase, mitochondrial (Homo sapiens) (O00411 whole entry): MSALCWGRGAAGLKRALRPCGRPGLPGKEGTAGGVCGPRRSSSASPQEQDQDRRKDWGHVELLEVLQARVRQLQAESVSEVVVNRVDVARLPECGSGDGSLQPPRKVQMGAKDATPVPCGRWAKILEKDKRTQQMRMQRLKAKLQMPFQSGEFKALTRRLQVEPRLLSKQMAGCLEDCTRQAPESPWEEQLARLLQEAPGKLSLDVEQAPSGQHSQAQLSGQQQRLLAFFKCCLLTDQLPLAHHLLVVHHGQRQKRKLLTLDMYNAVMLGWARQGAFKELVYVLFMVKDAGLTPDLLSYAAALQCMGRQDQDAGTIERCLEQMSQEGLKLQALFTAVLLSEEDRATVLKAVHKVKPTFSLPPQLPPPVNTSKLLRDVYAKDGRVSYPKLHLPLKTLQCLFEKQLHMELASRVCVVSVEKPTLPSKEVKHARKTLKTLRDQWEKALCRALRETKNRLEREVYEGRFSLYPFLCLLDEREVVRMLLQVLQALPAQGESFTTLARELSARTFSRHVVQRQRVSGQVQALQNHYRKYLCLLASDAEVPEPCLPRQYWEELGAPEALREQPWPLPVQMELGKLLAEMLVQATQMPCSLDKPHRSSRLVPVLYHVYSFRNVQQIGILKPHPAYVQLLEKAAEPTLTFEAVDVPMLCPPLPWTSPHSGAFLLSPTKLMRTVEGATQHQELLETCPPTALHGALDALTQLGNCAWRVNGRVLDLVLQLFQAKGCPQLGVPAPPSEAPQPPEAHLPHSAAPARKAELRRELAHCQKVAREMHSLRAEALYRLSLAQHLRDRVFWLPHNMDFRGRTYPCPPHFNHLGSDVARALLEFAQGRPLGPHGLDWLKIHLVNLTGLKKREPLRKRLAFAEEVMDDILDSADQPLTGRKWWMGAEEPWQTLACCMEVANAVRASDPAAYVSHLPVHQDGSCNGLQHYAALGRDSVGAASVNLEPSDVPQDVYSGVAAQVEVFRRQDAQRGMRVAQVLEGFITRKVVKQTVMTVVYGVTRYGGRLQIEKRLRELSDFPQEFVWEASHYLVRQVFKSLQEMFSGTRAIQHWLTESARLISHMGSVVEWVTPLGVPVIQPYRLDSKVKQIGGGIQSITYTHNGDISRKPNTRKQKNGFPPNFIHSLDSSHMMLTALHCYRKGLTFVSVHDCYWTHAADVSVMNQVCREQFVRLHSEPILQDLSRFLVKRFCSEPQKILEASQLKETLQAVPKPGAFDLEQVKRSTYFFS
Procedure, shortened: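 Reactions started with 500 μM (final) natural NTP or NTP analog. Time-point aliquots were quenched in EDTA/formamide, heated to 65 °C, resolved on 20% polyacrylamide/8 M urea gels, and product formation quantified by phosphorimaging.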

[3] = Inhibition of HCV genotype 1b recombinant NS5B RNA dependent RNA polymerase using sshRNA as substrate incubated for 5 mins prior to compound addition measured after 90 mins in presence of [33P]GTP
[4] = Metabolic stability in serum (unknown origin); assay type: ADME
[5] = Lipophilicity, log D of the compound by HPLC/UV method; assay type: physicochemical
Procedure, shortened: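 A 10 mM DMSO stock was diluted 1:100 into 1:1 acetonitrile/water, shaken 30 min, and analysed by HPLC/UV on a C18 column with 20 mM ammonium acetate/acetonitrile mobile phase.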

[6] = Toxicity in dog after 7 days; assay type: organism-based, Canis lupus familiaris; conditions: in vivo
Procedure, shortened: (§2)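 Nonclinical 7-day toxicology study with daily dosing up to 300 mg/(kg day) in rats and up to 75 mg/(kg day) in dogs; NOAEL set from test-article related findings.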

Syrian golden hamster [7] = experiment: Cmax in golden syrian hamster assessed as liver triphosphate level at 5 mg/kg, po by LC/MS/MS analysis; assay type: ADME, organism-based, Mesocricetus auratus; design: dose 5 mg/kg, route oral; conditions: in vivo
Procedure, shortened: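 Groups of 12 Golden Syrian hamsters were dosed orally at 5 mg-equiv/kg. Vehicle was EtOH/PEG400/water buffered with 50 mM pH 4 citrate at 2.5 mg-equiv/mL. Liver was homogenized in four volumes of ice-cold 0.1% KOH/67 mM EDTA in 70% MeOH containing 0.25 μM Cl-ATP, then centrifuged, dried and reconstituted in 1 mM ammonium phosphate pH 7.0. Triphosphate was measured by LC/MS/MS, with endogenous ATP checked for sample stability.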

[8] = Toxicity in rat after 7 days; assay type: organism-based; conditions: in vivo; procedure, shortened: as §2
Hepatitis C virus [9] = experiment: Selectivity ratio of EC50 for HCV harboring NS5B RNA dependent RNA polymerase S282T mutant to EC50 for wild-type HCV; assay type: functional, Hepacivirus hominis
[10] = Cytotoxicity against human HuH7 cells after 3 days by fluorescence assay; assay type: cell-based; conditions: Huh-7 cells
Procedure, shortened: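 Huh-7 HCV replicon cells were seeded at 2000 cells/well in medium without Geneticin. Compounds were added as ten-point 1:3 DMSO dilutions in quadruplicate (final DMSO 0.44%), with […] as the 100% cytotoxicity control. After 3 days at 37 °C, cells were washed and given 400 nM calcein AM for 30 min at RT, and fluorescence read at ex 490/em 520 nm. Signal was normalized to DMSO and puromycin wells, and CC50 taken from a four-parameter Hill fit.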

Syrian golden hamster [11] = experiment: Cmax in golden syrian hamster assessed as liver triphosphate level at 1 mg/kg, iv by LC/MS/MS analysis; assay type: ADME, organism-based, Mesocricetus auratus; design: dose 1 mg/kg, route intravenous; conditions: in vivo
Procedure, shortened: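 Golden Syrian hamsters in groups of 12, dosed iv at 1 mg-equiv/kg in EtOH/PEG400/water adjusted to pH 4 with HCl (0.5 mg-equiv/mL). Liver homogenised in ice-cold 70% MeOH with 0.1% KOH, 67 mM EDTA and 0.25 μM Cl-ATP internal standard, then centrifuged, dried and reconstituted. Triphosphate measured by LC/MS/MS; endogenous ATP checked for sample stability.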

[12] = Efflux ratio of apparent permeability across human Caco2 cells at 100 uM; assay type: ADME, cell-based; conditions: Caco-2
Procedure, shortened: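 Caco-2 monolayers grown to confluence for at least 21 days; membrane integrity checked by TEER after equilibration in transport buffer. Compound added to apical or basolateral side (duplicate wells) to give forward and reverse permeability. Receiver samples taken at 1 and 2 h, acetonitrile-precipitated, and quantified by LC/MS/MS. Papp calculated from receiver slope, volume and monolayer area. Recovery also measured.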

[13] = Oral absorption in beagle dog at 5 mg/kg, po by LC/MS/MS analysis; assay type: ADME, organism-based, Canis lupus familiaris; design: dose 5 mg/kg, route oral; conditions: in vivo
Procedure, shortened: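 Naive male beagle dogs were dosed once, orally at 5 mg/kg in EtOH/PEG 400/50 mM citrate buffer pH 4 (5/40/55), or intravenously at 0.5 mg/kg for reference. Plasma was sampled over 24 h and processed by acetonitrile precipitation. Bioavailability %F = AUC_po × Dose_iv / (AUC_iv × Dose_po).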

Hepatitis C virus [14] = experiment: Antiviral activity against HCV genotype 1 infected in human patient assessed as viral load reduction at 900 mg, bid relative to placebo; assay type: functional, Hepacivirus hominis
Homo sapiens = experiment: Toxicity in human patient infected with HCV genotype 1 administered twice a day for 5 days; assay type: organism-based; conditions: in vivo, 120 h
Procedure, shortened: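 Randomized, double-blind, placebo-controlled multiple-dose escalation in treatment-naive patients chronically infected with HCV genotype 1. Nine cohorts (8 active, 2 placebo each) received 50 mg once daily up to 900 mg BID, fed or fasted, for 5 days. Safety, tolerability and viral load were assessed.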

Hepatitis C virus [15] = experiment: Antiviral activity against HCV genotype 1 infected in human patient assessed as viral load reduction at 450 mg administered as solution bid relative to baseline control; assay type: functional, Hepacivirus hominis
Procedure, shortened: (§3)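 Randomized, double-blind, placebo-controlled, multiple-dose, dose-escalation trial in treatment-naive patients chronically infected with HCV genotype 1. Cohorts had eight active and two placebo subjects. Doses ran from 50 mg once daily to 900 mg BID, fed or fasted, for 5 days. Read-out was median viral load change (log10 IU/mL) from baseline.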

Hepatitis C virus [16] = experiment: Antiviral activity against HCV genotype 2a; assay type: functional, organism-based, Hepacivirus hominis; conditions: pooled result: one value given for 8 cell lines, strains, targets or settings; procedure, shortened: as §1
Hepatitis C virus [17] = experiment: Antiviral activity against HCV genotype 1 infected in human patient assessed as viral load reduction at 900 mg administered as tablet formulation bid for 5 days relative to baseline control; assay type: functional, Hepacivirus hominis; procedure, shortened: as §3
Rattus norvegicus = experiment: Toxicity in Sprague-Dawley rat assessed as death at 20 to 40 mg/kg, po qd for 7 days; assay type: organism-based; design: dose 20-40 mg/kg, route oral; conditions: in vivo, 168 h
[18] = Toxicity in po dosed Sprague-Dawley rat assessed as necrosis in organs administered qd for 7 days; assay type: organism-based; conditions: in vivo

Structure (SMILES): C[C@@]1(c2ccc3c(N)ncnn23)O[C@H](CO)[C@@H](O)[C@@]1(C)O
- EC50 (Hepatitis C virus [1]): > 89 µM
- inhibition [2]: 0.08%
- IC50 [3]: 55 µM

Structure (SMILES): CC(C)OC(=O)[C@H](C)NP(=O)(OC[C@H]1O[C@@](C#N)(c2ccc3c(N)ncnn23)[C@](C)(O)[C@@H]1OC(=O)C(C)C)Oc1ccccc1 (stereo partly drawn)
- Stability [4]: Stable
- EC50 (Hepatitis C virus [1]): 0.61 µM
- logD [5]: 2.9
- NOAEL at 168 h [6]: > 75 mg/kg/day
- Cmax (Syrian golden hamster [7]): 3.67 µM
- NOAEL at 168 h [8]: > 300 mg/kg/day
- Ratio EC50 (Hepatitis C virus [9]): >95
- CC50 at 72 h [10]: 47 µM
- Cmax (Syrian golden hamster [11]): 4.5 µM
- efflux ratio at 100 µM [12]: < 2
- Fa [13]: 88%

Structure (SMILES): CC(C)OC(=O)[C@H](C)N[P@](=O)(OC[C@H]1O[C@@](C#N)(c2ccc3c(N)ncnn23)[C@](C)(O)[C@@H]1OC(=O)C(C)C)Oc1ccccc1 [GS-6620]
- Activity (Hepatitis C virus [14]): 1.14 log10IU/ml
- Stability [4]: Stable
- MTD (Homo sapiens): 900 mg
- Activity (Hepatitis C virus [15]): 1.63 log10IU/ml
- EC50 (Hepatitis C virus [16]): 0.068 µM
- Activity (Hepatitis C virus [17]): 1.73 log10IU/ml

Structure (SMILES): C[C@@]1(O)[C@H](O)[C@@H](CO)O[C@H]1c1ccc2c(N)ncnn12
- Activity (Rattus norvegicus): Toxic
- inhibition [2]: 21%
- NOAEL at 168 h [18]: < 5 mg/kg/day
